This note sets out measurements from ChEMBL document CHEMBL1139397, “Thiazolidinone CFTR inhibitors with improved water solubility identified by structure-activity analysis” (Bioorg Med Chem, 2008).

The source made the active and inactive calls. No cut-off for these calls is given here.

System in the first data set: not listed separately
The data set can be described thus: Cytotoxicity against rat FRT cells assessed as cell viability at 20 uM after 48 hrs by crystal violet staining. The class given is cell-based. The procedure, abridged: (§1)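 Confluent FRT monolayers exposed to compound for 2 days. Cells were then washed three times, fixed for 30 min and stained with 0.5% crystal violet for 10 min. Dye was extracted in Sorenson's buffer (0.1 M sodium citrate, 50% ethanol, pH 4.2) and read at 650 nm. Percent staining was taken from 8 replicate wells relative to cell-free blanks and vehicle-treated cells.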
For the molecule `O=C1/C(=C/c2ccc(-c3nn[nH]n3)cc2)SC(=S)N1c1cccc(C(F)(F)F)c1`, the Activity is on record as 87%. Take `O=C(O)c1ccc(/C=C2\SC(=O)N(c3cccc(C(F)(F)F)c3)C2=O)cc1`: the Activity is 93%. Take `O=C(O)c1ccc(/C=C2\SC(=S)N(c3cccc(C(F)(F)F)c3)C2=O)cc1`: the Activity was determined as 86%. For the molecule `Cc1c(N2C(=O)/C(=C/c3ccc(C(=O)O)cc3)SC2=S)cccc1C(F)(F)F`, the Activity turned out to be 89%.

For the next data set, the target named is Cystic fibrosis transmembrane conductance regulator (Homo sapiens, UniProt P13569). The data set can be described thus: Inhibition of human wild type CFTR expressed in rat FRT cells assessed as chloride current by short-circuit current measurements. It is filed as cell-based. The essentials: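 FRT cells stably expressing human wildtype CFTR were grown on filters to >1,000 Ω·cm2. Basolateral membrane permeabilized with amphotericin B (250 μg/ml, 30 min). Apical Cl− current was measured under a gradient: basolateral 130 mM NaCl buffer, pH 7.3; apical 65 mM NaCl replaced by gluconate. Solutions at 37 °C under 95% O2/5% CO2. CFTR activated with 100 μM CPT-cAMP, then inhibitor added at increasing concentrations. IC50 fitted from concentration-inhibition data.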
Regarding `O=C1/C(=C/c2ccc(O)c(O)c2)SC(=S)N1c1cccc(C(F)(F)F)c1`, the result was inactive. As for `O=C(O)c1ccccc1/C=C1\SC(=S)N(c2cccc(C(F)(F)F)c2)C1=O`, the IC50 – broadly, the concentration at which inhibition is half-maximal – is 15 µM.

Regarding `O=C(O)c1cccc(/C=C2\SC(=S)N(c3ccccc3C(F)(F)F)C2=O)c1`, the IC50 was determined as 19 µM. On the same count and under the same terms, for `O=C1/C(=C/c2ccc(O)cc2)SC(=S)N1c1cccc(C(F)(F)F)c1` the value was 24 µM; for `O=C(O)c1ccc(NC2=C(Cl)C(=O)N(c3cccc(C(F)(F)F)c3)C2=O)cc1`, 36 µM. Take `O=C(O)c1ccc(/C=C2\SC(=S)N(c3cc(C(F)(F)F)cc(C(F)(F)F)c3)C2=O)cc1`: the IC50 is 14 µM.

As to `O=C1/C(=C/c2cc(Br)c(O)c(Br)c2O)SC(=S)N1c1cccc(C(F)(F)F)c1`, the IC50 stood at 8 µM. In the case of `CC(=O)OCOC(=O)c1ccc(/C=C2\SC(=S)N(c3cccc(C(F)(F)F)c3)C2=O)cc1`, the result was inactive. As to `O=C(O)c1cc(Nc2nnc(-c3cccc(C(F)(F)F)c3)s2)ccc1O`, the outcome was inactive.

Consider `O=C1/C(=C/c2ccc(S(=O)(=O)O)cc2S(=O)(=O)O)SC(=S)N1c1cccc(C(F)(F)F)c1`, for which the IC50 was 50 µM.

With `Cc1cccc(N2C(=O)/C(=C/c3ccc(C(=O)O)cc3)SC2=S)c1C`, the IC50 worked out at 7 µM.

Consider `O=C(O)c1ccc(/C=C2\SC(=S)N(c3ccc(F)c(C(F)(F)F)c3)C2=O)cc1`, for which the IC50 is 1.5 µM. With `O=C(O)c1ccc(CC2SC(=S)N(c3cccc(C(F)(F)F)c3)C2=O)cc1` (stereo unspecified), the IC50 amounted to 27 µM.

As to `O=C(O)c1ccc(/C=C2\SC(=S)N(c3cc(C(F)(F)F)ccc3Cl)C2=O)cc1`, the IC50 came out at 20 µM. Still for that read-out and setting: for `O=C1/C(=C/c2ccncc2)SC(=S)N1c1cccc(C(F)(F)F)c1` the value was 28 µM. The same measure, in the same setting: the result for `O=C(O)c1ccc(NC(=S)C2SC(=S)N(c3cccc(C(F)(F)F)c3)C2=O)cc1` (stereo unspecified) reads 9 µM; that for `Cc1cccc(N2C(=O)/C(=C/c3ccc(C(=O)O)cc3)SC2=S)c1`, 5 µM. As to `O=C(NCCO)c1ccc(/C=C2\SC(=S)N(c3cccc(C(F)(F)F)c3)C2=O)cc1`, the result was inactive.

For the molecule `O=C(O)c1ccc(/C=C2\SC(=S)N(Cc3cccc(C(F)(F)F)c3)C2=O)cc1`, the outcome was inactive.

With `O=C(O)c1cccc(/C=C2\SC(=S)N(c3ccc(C(F)(F)F)cc3)C2=O)c1`, the IC50 is 13 µM. For `NCCNC(=O)c1ccc(/C=C2\SC(=S)N(c3cccc(C(F)(F)F)c3)C2=O)cc1`, the outcome was inactive.

Turning to `COc1c(Br)cc(/C=C2\SC(=S)N(c3cccc(C(F)(F)F)c3)C2=O)c(O)c1Br`, the outcome was inactive. Take `O=C(O)COc1cccc(/C=C2\SC(=S)N(c3cccc(C(F)(F)F)c3)C2=O)c1`: the IC50 stood at 30 µM.

On to `O=C(O)c1ccc(Nc2nc(-c3cccc(C(F)(F)F)c3)cs2)cc1`, for which the IC50 is 28 µM. `O=C1/C(=C/c2cc(Br)c(O)c(Br)c2)SC(=S)N1c1cccc(C(F)(F)F)c1`: the IC50 came out at 7 µM. Take `O=C1/C(=C/c2ccc(S(=O)(=O)O)cc2)SC(=S)N1c1cccc(C(F)(F)F)c1`: the IC50 came to 29 µM.

Take `COc1cc(Br)ccc1/C=C1\SC(=S)N(c2cccc(C(F)(F)F)c2)C1=O`: the result was inactive. Turning to `O=C(O)c1cccc(/C=C2\SC(=S)N(c3cccc(C(F)(F)F)c3)C2=O)c1`, the IC50 came to 1.5 µM. For the molecule `O=C(O)c1cc(Nc2nc(-c3cccc(C(F)(F)F)c3)cs2)ccc1O`, the IC50 came out at 32 µM. As to `O=C(O)c1ccc(Nc2nnc(-c3cccc(C(F)(F)F)c3)s2)cc1`, the outcome was inactive. `O=C(O)c1cccc(/C=C2\SC(=S)N(c3ccc(F)c(C(F)(F)F)c3)C2=O)c1`: the IC50 turned out to be 5 µM. For `O=C1S/C(=C\c2ccc(-c3nn[nH]n3)cc2)C(=O)N1c1cccc(C(F)(F)F)c1`, the IC50 was determined as 17 µM. With `O=C(O)c1ccc(/C=C2\SC(=S)N(c3ccccc3C(F)(F)F)C2=O)cc1`, the IC50 was 12 µM. For the molecule `COc1ccc(/C=C2\SC(=S)N(c3cccc(C(F)(F)F)c3)C2=O)cc1`, the outcome was inactive. Consider `O=C(O)c1ccc(-n2cc(-c3cccc(C(F)(F)F)c3)nn2)cc1`, for which the result was inactive.

On to `O=C(O)c1cc(/C=C2\SC(=S)N(c3ccc(C(F)(F)F)cc3)C2=O)ccc1O`, for which the IC50 stood at 25 µM. As to `O=C(O)c1ccc(SC2CC(=O)N(c3cccc(C(F)(F)F)c3)C2=O)cc1` (stereo unspecified), the IC50 worked out at 7 µM. Take `O=C(O)c1ccccc1/C=C1\SC(=S)N(c2ccccc2C(F)(F)F)C1=O`: the IC50 came to 18 µM. Regarding `O=C1/C(=C/c2cc(O)c(O)c(O)c2)SC(=S)N1c1cccc(C(F)(F)F)c1`, the IC50 stood at 11 µM. As for `O=C(O)c1cc(/C=C2\SC(=S)N(c3ccccc3C(F)(F)F)C2=O)ccc1O`, the IC50 was 14 µM. Consider `CCOC(=O)c1ccc(/C=C2\SC(=S)N(c3cccc(C(F)(F)F)c3)C2=O)cc1`, for which the outcome was inactive. `O=C(O)c1ccc(/C=C2\SC(=S)N(c3ccc(C(F)(F)F)cc3)C2=O)cc1`: the IC50 was found to be 15 µM. On the same count and under the same terms, for `O=C(O)c1ccccc1/C=C1\SC(=S)N(c2ccc(C(F)(F)F)cc2)C1=O` the value was 20 µM. On to `O=C(O)c1ccc(-n2cc(-c3ccc(C(F)(F)F)cc3)nn2)cc1`, for which the outcome was inactive. `O=C(O)c1cc(/C=C2\SC(=S)N(c3cccc(C(F)(F)F)c3)C2=O)ccc1O`: the IC50 came out at 1.4 µM. On the same count and under the same terms, the result for `O=C1C(C(=S)Nc2ccc(S(=O)(=O)O)o2)SC(=S)N1c1cccc(C(F)(F)F)c1` (stereo unspecified) reads 27 µM. For the molecule `NC(=O)c1ccc(/C=C2\SC(=S)N(c3cccc(C(F)(F)F)c3)C2=O)cc1`, the result was inactive. For the molecule `O=C1/C(=C/c2ccc(O)c(O)c2O)SC(=S)N1c1cccc(C(F)(F)F)c1`, the IC50 was found to be 28 µM. In the case of `O=C(O)c1ccc(/C=C2\SC(=S)N(c3ccc(Cl)c(C(F)(F)F)c3)C2=O)cc1`, the IC50 amounted to 15 µM.

System in the next data set: not listed separately
The data set can be described thus: Cytotoxicity against rat FRT cells assessed as cell viability at 50 uM after 48 hrs by crystal violet staining. The class given is cell-based. The procedure, abridged: as §1
For `O=C1/C(=C/c2ccc(-c3nn[nH]n3)cc2)SC(=S)N1c1cccc(C(F)(F)F)c1`, the Activity amounted to 73%. Still for that read-out and setting: the result for `O=C(O)c1ccc(/C=C2\SC(=O)N(c3cccc(C(F)(F)F)c3)C2=O)cc1` reads 91%; that for `Cc1c(N2C(=O)/C(=C/c3ccc(C(=O)O)cc3)SC2=S)cccc1C(F)(F)F`, 72%.
